Measurements collected from several papers.
Compare with care: the assays were run in different laboratories.

SMILES	target or system	test	test system	setting	quantity	result
CO[C@H]1/C=C/O[C@@]2(C)Oc3c(C)c(O)c4c(O)c(c(/C=N/N5CCN(C6CCCC6)CC5)c(O)c4c3C2=O)NC(=O)/C(C)=C\C=C\[C@H](C)[C@H](O)[C@@H](C)[C@@H](O)[C@@H](C)[C@H](OC(C)=O)[C@@H]1C	Plasmodium falciparum	parasite growth	DD2	drug-resistant strain, blood stage	IC50	1980 nM
CC(C)C[C@H](NC(=O)[C@H](CC(C)C)NC(=O)[C@H](CCCCN)NC(=O)[C@H](CCCCN)NC(=O)[C@H](CC(C)C)NC(=O)[C@H](CC(C)C)NC(=O)[C@H](CCCCN)NC(=O)[C@H](CCCCN)NC(=O)[C@H](CC(C)C)NC(=O)[C@H](CC(C)C)NC(=O)[C@H](CCCCN)NC(=O)[C@H](CCCCN)NC(=O)[C@H](CC(C)C)NC(=O)[C@@H](N)CCC(=O)O)C(N)=O	HCCC9810	cell growth or viability, CCK-8	–	–	IC50	8870 nM
CCN1CCN(Cc2ccc(Nc3nc4ccc(Oc5ccnc(NC(=O)C6CCN(C)CC6)c5)cc4n3C)cc2C(F)(F)F)CC1	Plasmodium falciparum	parasite growth, SYBR Green	3D7	blood stage	EC50	210 nM
CO[C@H]1C[C@H](O[C@@H]2/C(C)=C/C[C@@H]3C[C@@H](C[C@]4(CC[C@H](C)[C@@H](C5CCCCC5)O4)O3)OC(=O)[C@@H]3C=C(C)/C(=N/O)[C@H]4OC/C(=C\C=C\[C@@H]2C)[C@]43O)O[C@@H](C)[C@@H]1O	Plasmodium falciparum	parasite growth	K1	drug-resistant strain, blood stage	IC50	311 nM
CC(C)C[C@H](NC(=O)[C@H](CCC(=O)O)NC(=O)[C@H](CCCCN)NC(=O)[C@H](CCCCN)NC(=O)[C@H](CC(C)C)NC(=O)[C@H](CC(C)C)NC(=O)[C@H](CCCCN)NC(=O)[C@H](CCCCN)NC(=O)[C@H](CC(C)C)NC(=O)[C@H](CC(C)C)NC(=O)[C@H](CCCCN)NC(=O)[C@H](CCCCN)NC(=O)[C@H](CC(C)C)NC(=O)[C@@H](N)CC(C)C)C(N)=O	HCCC9810	cell growth or viability, CCK-8	–	–	IC50	10200 nM
COc1cc(NC(=N)CC(O)c2cc3c(F)cc(F)cc3c3cc(C(F)(F)F)ccc23)ccc1Br (stereo not drawn)	Plasmodium falciparum	parasite growth, ELISA	3D7	72 h, blood stage	IC50	13.6 nM
CC(=O)N[C@H]1[C@@H](O[C@@H]2O[C@H](C[C@@H](O)[C@H]3O[C@@H](n4ccc(=O)[nH]c4=O)[C@H](O)[C@@H]3O)[C@H](O)[C@H](O)[C@H]2NC(=O)/C=C/CCCCCCCCCC(C)C)O[C@H](CO)[C@@H](O)[C@@H]1O	MDA-MB-453	cell growth or viability, WST-1	–	–	IC50	160 nM
CC(C)C[C@H](NC(=O)[C@H](CC(C)C)NC(=O)[C@H](CCCCN)NC(=O)[C@H](CCCCN)NC(=O)[C@H](CC(C)C)NC(=O)[C@H](CCC(=O)O)NC(=O)[C@H](CCCCN)NC(=O)[C@H](CCCCN)NC(=O)[C@H](CC(C)C)NC(=O)[C@H](CC(C)C)NC(=O)[C@H](CCCCN)NC(=O)[C@H](CCCCN)NC(=O)[C@H](CC(C)C)NC(=O)[C@@H](N)CC(C)C)C(N)=O	HCCC9810	cell growth or viability, CCK-8	–	–	IC50	24600 nM
N=C(CC(O)c1cc2c(F)cc(F)cc2c2cc(C(F)(F)F)ccc12)Nc1nc2ccccc2[nH]1 (stereo not drawn)	Plasmodium falciparum	parasite growth, ELISA	3D7	72 h, blood stage	IC50	5590 nM
COc1ccc2cc1Oc1ccc(cc1)C[C@H]1c3c(cc4c(c3Oc3cc5c(cc3OC)CCN(C)[C@@H]5C2)OCO4)CCN1C	Plasmodium falciparum	parasite growth	K1	drug-resistant strain, blood stage	IC50	91.4 nM
N#Cc1ccc(NC(=N)CC(O)c2cc3c(F)cc(F)cc3c3cc(C(F)(F)F)ccc23)cc1 (stereo not drawn)	Plasmodium falciparum	parasite growth, ELISA	3D7	72 h, blood stage	IC50	24.7 nM
CCN(CC)CCOc1ccc2c(c1)C(=O)c1cc(OCCN(CC)CC)ccc1-2	Plasmodium falciparum	parasite growth	K1	drug-resistant strain, blood stage	IC50	500 nM
N.N.[Cl][Pt][Cl]	RS4-11	cell growth or viability, ATP luminescence	–	72 h	IC50	610 nM
C[C@@H]1CC[C@H]2[C@@H](C)C(=O)O[C@@H]3O[C@@]4(C)CC[C@@H]1[C@]32OO4	Plasmodium falciparum	parasite growth	K1	drug-resistant strain, blood stage	IC50	0.6 nM
N=C(CC(O)c1cc2c(F)cc(F)cc2c2cc(C(F)(F)F)ccc12)Nc1ccccc1I (stereo not drawn)	Plasmodium falciparum	parasite growth, ELISA	3D7	72 h, blood stage	IC50	10.9 nM
